Columns and labels:
SK-OV-3 [1] = test: Hypoxic cytotoxicity ratio, IC50 for human SKOV3 cells in oxic condition to IC50 for human SKOV3 cells in hypoxic condition; assay type: functional
In short: (§1)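 Log-phase monolayers exposed to drug for 4 h under aerobic (20% O2) or anoxic (<20 ppm O2) conditions, then sulforhodamine B staining 5 days later. IC50 interpolated as concentration lowering cell density to 50% of same-plate controls. HCR = IC50(oxic)/IC50(hypoxic), mean of intraexperiment ratios. A549 P450R line is a stable transfectant with 9-fold higher cytochrome c reduction rate than parent.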

HT-29 [2] = test: Cytotoxicity against human HT-29 cells in oxic condition after 4 hrs by sulforhodamine B assay; assay type: functional, cell-based; details: HT-29, 4 h; in short: as §1
HT-29 [3] = test: Hypoxic cytotoxicity ratio, IC50 for human HT-29 cells in oxic condition to IC50 for human HT-29 cells in hypoxic condition; assay type: functional; in short: as §1
SK-OV-3 [4] = test: Cytotoxicity against human SKOV3 cells in oxic condition after 4 hrs by sulforhodamine B assay; assay type: functional, cell-based; details: SK-OV-3, 4 h; in short: as §1
SK-OV-3 [5] = test: Cytotoxicity against human SKOV3 cells in hypoxic condition after 4 hrs by sulforhodamine B assay; assay type: functional, cell-based; details: SK-OV-3, 4 h; in short: as §1
HT-29 [6] = test: Cytotoxicity against human HT-29 cells in hypoxic condition after 4 hrs by sulforhodamine B assay; assay type: functional, cell-based; details: HT-29, 4 h; in short: as §1

Row | Structure (SMILES) | Ratio IC50 (SK-OV-3 [1]) | IC50 (HT-29 [2]) [nM] | Ratio IC50 (HT-29 [3]) | IC50 (SK-OV-3 [4]) [nM] | IC50 (SK-OV-3 [5]) [nM] | IC50 (HT-29 [6]) [nM]
1 | CC(=O)c1ccc2c([N+](=O)[O-])cc3c(c2c1)C(CCl)CN3C(=O)c1cc2cc(OCCN(C)C)ccc2[nH]1 (stereo not drawn) | 1.3 | 150 | 1.1 | 200 |  | 
2 | CC(=O)c1ccc2c3c(cc([N+](=O)[O-])c2c1)N(C(=O)c1cc2cc(OCCN(C)C)ccc2[nH]1)CC3CCl (stereo not drawn) | 4 | 170 | 1.5 | 640 |  | 
3 | COc1cc2cc(C(=O)N3CC(CCl)c4c3cc([N+](=O)[O-])c3cc([N+](=O)[O-])ccc43)[nH]c2c(OC)c1OC (stereo not drawn) | 70 | 14000 | 12 | 16000 | 240 | 1300
4 | COc1cc2cc(C(=O)N3CC(CCl)c4c3cc([N+](=O)[O-])c3ccc(S(N)(=O)=O)cc43)[nH]c2c(OC)c1OC (stereo not drawn) | 2.6 | 24000 | 1.9 | 12000 | 4.9 | 14
5 | COc1cc2cc(C(=O)N3CC(CCl)c4c3cc(N)c3cc(C#N)ccc43)[nH]c2c(OC)c1OC (stereo not drawn) | 1.3 | 15000 | 1.9 | 10000 | 9 | 11
6 | CC(=O)c1cccc2c3c(cc([N+](=O)[O-])c12)N(C(=O)c1cc2cc(OCCN(C)C)ccc2[nH]1)CC3CCl (stereo not drawn) | 12 | 200 | 5.2 | 640 | 52 | 35
7 | CN(C)CCOc1ccc2[nH]c(C(=O)N3CC(CCl)c4c3cc([N+](=O)[O-])c3cc(C(N)=O)ccc43)cc2c1 (stereo not drawn) |  | 4100 |  | 3900 |  | 
8 | COc1cc2cc(C(=O)N3CC(CCl)c4c3cc([N+](=O)[O-])c3ccc(S(C)(=O)=O)cc43)[nH]c2c(OC)c1OC (stereo not drawn) | 4.2 | 14000 | 2.5 | 11000 | 3.9 | 7.2
9 | CN(C)CCOc1ccc2[nH]c(C(=O)N3CC(CCl)c4c3cc([N+](=O)[O-])c3ccc(S(C)(=O)=O)cc43)cc2c1 (stereo not drawn) | 2.7 | 980 | 1.2 | 1900 |  | 
10 | CN(C)CCOc1ccc2[nH]c(C(=O)N3CC(CCl)c4c3cc(N)c3cc(C#N)ccc43)cc2c1 (stereo not drawn) | 1.1 | 17000 | 2 | 13000 | 12 | 8.6
11 | COc1cc2cc(C(=O)N3CC(CCl)c4c3cc([N+](=O)[O-])c3cc(C(N)=O)ccc43)[nH]c2c(OC)c1OC (stereo not drawn) | 6.1 | 7900 | 2.8 | 5800 | 1.6 | 3.6
12 | COc1cc2cc(C(=O)N3CC(CCl)c4c3cc(N)c3ccccc43)[nH]c2c(OC)c1OC (stereo not drawn) | 1 | 860 | 0.76 | 1300 | 1.7 | 2.5
13 | CN(C)CCOc1ccc2[nH]c(C(=O)N3CC(CCl)c4c3cc([N+](=O)[O-])c3cc([N+](=O)[O-])ccc43)cc2c1 (stereo not drawn) | 9.3 | 890 | 9.6 | 1100 | 0.12 | 0.093
14 | COC(=O)c1ccc2c3c(cc([N+](=O)[O-])c2c1)N(C(=O)c1cc2cc(OC)c(OC)c(OC)c2[nH]1)CC3CCl (stereo not drawn) | 4 | 1900 | 3.2 | 1100 | 0.51 | 0.81
15 | CN(C)CCOc1ccc2[nH]c(C(=O)N3CC(CCl)c4c3cc([N+](=O)[O-])c3cccc([N+](=O)[O-])c43)cc2c1 (stereo not drawn) | 1.5 | 1400 | 1.3 | 1200 |  | 
16 | CN(C)CCOc1ccc2[nH]c(C(=O)N3CC(CCl)c4c3cc(N)c3cc(C(N)=O)ccc43)cc2c1 (stereo not drawn) | 1 | 61000 | 1.4 | 13000 | 13 | 48
17 | CN(C)CCOc1ccc2[nH]c(C(=O)N3CC(CCl)c4c3cc(N)c3cc(S(N)(=O)=O)ccc43)cc2c1 (stereo not drawn) | 1.4 | 35000 | 1.8 | 23000 | 16 | 23
18 | CN(C)CCOc1ccc2[nH]c(C(=O)N3CC(CCl)c4c3cc([N+](=O)[O-])c3c(C(N)=O)cccc43)cc2c1 (stereo not drawn) | 18 | 23000 | 43 | 50000 | 3.2 | 1.5
19 | CN(C)CCOc1ccc2[nH]c(C(=O)N3CC(CCl)c4c3cc(N)c3cc(S(C)(=O)=O)ccc43)cc2c1 (stereo not drawn) | 1.7 | 11000 | 1.6 | 14000 | 8.2 | 7.3
20 | CN(C)CCOc1ccc2[nH]c(C(=O)N3CC(CCl)c4c3cc([N+](=O)[O-])c3ccc(C#N)cc43)cc2c1 (stereo not drawn) | 1.5 | 1400 | 1.4 | 1200 | 880 | 1200
21 | COc1cc2cc(C(=O)N3CC(CCl)c4c3cc(N)c3ccc(S(C)(=O)=O)cc43)[nH]c2c(OC)c1OC (stereo not drawn) | 1.4 | 25000 | 1 | 19000 | 14 | 28
22 | COc1cc2cc(C(=O)N3CC(CCl)c4c3cc([N+](=O)[O-])c3c([N+](=O)[O-])cccc43)[nH]c2c(OC)c1OC (stereo not drawn) |  | > 20000 |  | > 20000 | > 20 | > 20
23 | COc1cc2cc(C(=O)N3CC(CCl)c4c3cc([N+](=O)[O-])c3cc(S(C)(=O)=O)ccc43)[nH]c2c(OC)c1OC (stereo not drawn) | 1.9 | 14000 | 2 | 17000 | 9.3 | 7.2
24 | CN(C)CCOc1ccc2[nH]c(C(=O)N3CC(CCl)c4c3cc([N+](=O)[O-])c3cc(C#N)ccc43)cc2c1 (stereo not drawn) |  | 700 |  | 810 | 0.19 | 0.43
25 | COC(=O)c1ccc2c([N+](=O)[O-])cc3c(c2c1)C(CCl)CN3C(=O)c1cc2cc(OCCN(C)C)ccc2[nH]1 (stereo not drawn) | 2.4 | 550 | 1.6 | 520 |  | 
26 | COC(=O)c1ccc2c3c(cc([N+](=O)[O-])c2c1)N(C(=O)c1cc2cc(OCCN(C)C)ccc2[nH]1)CC3CCl (stereo not drawn) | 1.9 | 320 | 1.2 | 440 |  | 
27 | CN(C)CCOc1ccc2[nH]c(C(=O)N3CC(CCl)c4c3cc([N+](=O)[O-])c3ccc(S(N)(=O)=O)cc43)cc2c1 (stereo not drawn) | 21 | 9000 | 26 | 4900 |  | 
28 | CN(C)CCOc1ccc2[nH]c(C(=O)N3CC(CCl)c4c3cc([N+](=O)[O-])c3ccc(C(N)=O)cc43)cc2c1 (stereo not drawn) | 34 | 2800 | 22 | 3400 |  | 
29 | CN(C)CCOc1ccc2[nH]c(C(=O)N3CC(CCl)c4c3cc([N+](=O)[O-])c3ccccc43)cc2c1 (stereo not drawn) |  | 470 |  | 1400 | 0.87 | 0.48
